Our source for the Ratio, viability and Retention_time values is ChEMBL document CHEMBL3399938, “Chemopreventive flavonoids from Millettia pulchra Kurz var-laxior (Dunn) Z.Wei (Yulangsan) function as Michael reaction acceptors” (Bioorg Med Chem Lett, 2015).

Data set [1] deals with NAD(P)H dehydrogenase [quinone] 1 (Mus musculus) (UniProt Q64669). Put plainly: Induction of NQO1 activity in mouse Hepa-1c1c7 cells assessed as induction ratio at 20 uM after 48 hr by NADPH-dependent MTT assay relative to control. The data set is classed as cell-based. Summed up: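 Hepa 1c1c7 cells were seeded at 1 × 10^4 cells/mL in α-MEM with 10% FBS, grown 24 h (5% CO2, 37 °C), then exposed to sample for 24 h. Lysis used 0.8% digitonin in 2 mM EDTA (pH 7.8) for 10 min at 37 °C. A menadione/NADP/glucose-6-phosphate dehydrogenase mix with 0.72 mM MTT was added, then read at 590 nm after 3 min shaking. IR = NQO1 activity of sample-treated over DMSO-treated cells; mean ± SE of three independent experiments.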

A short description of data set [2]: Cytotoxicity against mouse Hepa-1c1c7 cells assessed as cell viability at 20 uM […]. The following applies: read-out: Activity. It counts as functional. Summed up:
(§1)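 Hepa 1c1c7 cells were seeded at 1 × 10^4 cells/mL in α-MEM with 10% FBS and 0.1% penicillin–streptomycin, then grown 24 h at 37 °C in 5% CO2. Medium was replaced with fresh medium containing sample for another 24 h. Cells were then stained with 0.2% crystal violet in 2% ethanol for 10 min, washed and dried. Bound dye was dissolved in 0.5% SDS in 50% ethanol and read at 595 nm.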

The target of data set [3] is NAD(P)H dehydrogenase [quinone] 1 (Mus musculus) (UniProt Q64669). Kind of data set: Induction of NQO1 activity in mouse Hepa-1c1c7 cells assessed as induction ratio at 10 uM […] by NADPH-dependent MTT assay relative to control. It counts as cell-based.
Data set [4] in a line: Cytotoxicity against mouse Hepa-1c1c7 cells assessed as cell viability at 10 uM […]. The following applies: read-out: Activity. It counts as functional. The method, boiled down: as §1
A short description of data set [5]: Retention time of the compound by UPLC analysis. It counts as physicochemical. The following applies: in the assay text read “preparative reverse-phase HPLC” for “UPLC”.

Chain of NAD(P)H dehydrogenase [quinone] 1 (Mus musculus) (Q64669 whole entry): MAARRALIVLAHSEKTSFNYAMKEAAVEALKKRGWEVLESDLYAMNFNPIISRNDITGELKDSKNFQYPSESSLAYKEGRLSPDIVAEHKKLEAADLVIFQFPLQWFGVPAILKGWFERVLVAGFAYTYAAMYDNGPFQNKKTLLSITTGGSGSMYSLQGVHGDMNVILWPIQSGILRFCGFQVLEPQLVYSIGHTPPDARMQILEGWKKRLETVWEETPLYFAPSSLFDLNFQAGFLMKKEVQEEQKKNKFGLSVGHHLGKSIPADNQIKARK

On to `COc1c(C(=O)/C=C/c2ccccc2)ccc2occc12`, for which, in data set [1], the Ratio is 2.01. In addition, in data set [2], the viability at 20 µM was 81%.
Regarding `CC1(C)C=Cc2c(c(O)cc3c(=O)cc(-c4ccccc4)oc23)O1`, the Ratio in data set [1] came out at 2.14. In data set [2], the viability at 20 µM was 71%.
For `CC1(C)C=Cc2c(ccc3c(=O)cc(-c4ccccc4)oc23)O1`, in that order: 1.6 and 99%.
For `COc1cc2c(c3oc(-c4ccccc4)cc(=O)c13)C=CC(C)(C)O2` [CANDIDIN], in that order: 2.02 and 79%.
For `O=c1cc(-c2ccccc2)oc2c1ccc1occc12` [LANCEOLATIN B], in that order: 1.64 and 100%.
With `O=c1cc(-c2ccc(Br)cc2)oc2ccccc12`, the Ratio in data set [3] is 2.17. Also, in data set [4], the viability at 10 µM came out at 109%.
Take `COc1c(C(=O)/C=C(\O)c2ccccc2)ccc2c1C=CC(C)(C)O2`: in data set [1], the Ratio worked out at 1.9. For the same compound, the viability at 20 µM in data set [2] was 77%.
For `COc1c(-c2ccccc2)oc2c(ccc3occc32)c1=O` [KARANJIN], in that order: 1.57 and 100%.
For `COc1c(C(=O)C[C@@H](OC)c2ccccc2)ccc2occc12`, in that order: 2.07 and 92%.
For `CC1(C)C=Cc2c(ccc(C(=O)/C=C/c3ccccc3)c2O)O1` [LONCHOCARPIN], in that order: 1.7 and 84%.
`COc1c(C(=O)/C=C(\O)c2ccccc2)ccc2occc12` [PONGAMOL]: the Ratio in data set [1] came to 1.69. In addition, the viability at 20 µM in data set [2] was determined as 78%.
For `O=c1c2c(oc3c1ccc1occc13)-c1ccccc1OC2`, in that order: 1.67 and 97%.
For `COc1cc2c(c(O)c1C(=O)/C=C/c1ccccc1)C=CC(C)(C)O2`, the Ratio in data set [1] turned out to be 2.14. For the same compound, the viability at 20 µM in data set [2] is 83%. This compound also came in with a Retention_time in data set [5] of 131 min.
For `CC1(C)C=Cc2c(ccc3c2OC(c2ccccc2)CC3=O)O1` (centres undefined), in data set [1], the Ratio was 1.54. The viability at 20 µM in data set [2] came to 114%.
On to `O=C(/C=C/c1ccccc1)c1ccc2occc2c1O`, for which the Ratio in data set [1] is 1.75. Moreover, the viability at 20 µM in data set [2] stood at 90%. The Retention_time in data set [5] came to 58 min.
As to `COc1cc2c(=O)cc(-c3ccccc3)oc2c2c1OC(C)(C)C=C2`, the Ratio in data set [1] amounted to 1.4. In addition, the viability at 20 µM in data set [2] amounted to 106%.
